Source: BindingDB's records for doi:10.1021/jm960074e (National Cancer Institute-Bethesda, 1996)

Target: Integrase (Human immunodeficiency virus 1, UniProt Q7ZJM1)
Test: Inhibitory activity against HIV-1 integrase
Method in brief: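 Purified recombinant wild-type HIV-1 integrase, 200 nM final, preincubated with inhibitor for 30 min at 30 °C. Buffer: 25 mM MOPS pH 7.2, 7.5 mM MnCl2, 50 mM NaCl, 10% DMSO, 10% glycerol, BSA, DTT, 2-mercaptoethanol. Then 20 nM 5'-32P-labeled 21mer U5 duplex added for 60 min. Products run on denaturing 20% polyacrylamide gel and quantified by phosphorimager.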

Sequence of Integrase (Q7ZJM1 whole entry): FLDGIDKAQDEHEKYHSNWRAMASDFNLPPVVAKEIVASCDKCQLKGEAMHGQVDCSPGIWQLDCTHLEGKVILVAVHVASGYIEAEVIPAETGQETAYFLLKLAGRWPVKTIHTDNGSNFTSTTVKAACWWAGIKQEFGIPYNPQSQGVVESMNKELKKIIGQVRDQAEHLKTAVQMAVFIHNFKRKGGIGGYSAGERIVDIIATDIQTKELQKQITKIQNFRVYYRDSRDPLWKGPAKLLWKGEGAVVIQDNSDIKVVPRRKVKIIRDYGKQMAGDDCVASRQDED

IC50	Compound
> 100 µM	O=C1Oc2ccccc2C(O)C1Cc1c(O)c2ccccc2oc1=O (stereo not given) [NSC-41834]
> 100 µM	COc1cc(C(=C2C(=O)C(=O)c3ccccc3C2=O)c2c(O)c(O)c3ccccc3c2O)cc(OC)c1OC [NSC-117278]
100 µM	CCOc1ccc(C(=C2C(=O)C(=O)c3ccccc3C2=O)c2c(O)c(O)c3ccccc3c2O)cc1OC [2-[4-ethoxy-3-methoxyphenyl(3-hydroxy-1,4-dioxo-1,4-dihydro-2-naphthalenyl)methyl]-3-hydroxy-1,4-dihydro-1,4-naphthalenedione]
> 100 µM	O=C1C(=O)C(Sc2ccccc2)C(=O)c2ccccc21 (stereo not given) [NSC-108029]
> 100 µM	CC(=O)c1cccc(NC(=O)C(=O)c2c(O)c3ccccc3oc2=O)c1 [N-(3-Acetyl-phenyl)-2-(4-hydroxy-2-oxo-2H-chromen-3-yl)-2-oxo-acetamide]
> 100 µM	CN(C)c1ccc(C(=C2C(=O)C(=O)c3ccccc3C2=O)c2c(O)c(O)c3ccccc3c2O)cc1 [NSC-92203]
> 100 µM	O=C1C(=O)c2ccccc2C(=O)C1=C(c1ccc(Cl)cc1)c1c(O)c(O)c2ccccc2c1O [2-[4-chlorophenyl(3-hydroxy-1,4-dioxo-1,4-dihydro-2-naphthalenyl)methyl]-3-hydroxy-1,4-dihydro-1,4-naphthalenedione]
> 100 µM	O=C(c1cccc([N+](=O)[O-])c1)c1c(O)c2ccccc2oc1=O [NSC-133800]
> 100 µM	CC(=C1C(=O)C(=O)c2ccccc2C1=O)c1c(O)c(O)c2ccccc2c1O [2-hydroxy-3-[1-(3-hydroxy-1,4-dioxo-1,4-dihydro-2-naphthalenyl)ethyl]-1,4-dihydro-1,4-naphthalenedione]

Compound	IC50
Cc1ccc(S(=O)(=O)NN=C(CCN2CCCC2)CC(c2ccccc2)c2c(O)c3ccccc3oc2=O)cc1 (stereo not given) [NSC-647410]	> 100 µM
